# Experimental data from ChEMBL document CHEMBL1795280, “Design, synthesis and activity of a potent, selective series of N-aryl pyridinone inhibitors of p38 kinase” (Bioorg Med Chem Lett, 2011).
# Assays:
# [1] = Solubility of the compound; format: physicochemical
# [2] = Metabolic stability in human liver microsomes assessed as compound remaining at 2 uM after 45 mins by LC/MS analysis; format: ADME, Microsome; details: read-out: Stability
# [3] = test system: PBMC; assay: Antiinflammatory activity in human PBMC assessed as inhibition of LPS-induced TNFalpha production treated 1 hr before LPS challenge measured after 18 hrs; format: functional, cell-based
# Method in brief: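 PBMCs isolated by Ficoll from heparinized blood of two healthy donors, in DMEM with 5% endotoxin-free FBS, 2.5 × 10⁵ cells/well. Pretreated 1 h with compound (0.0001–25 µM range), then stimulated 18 h with 22 ng/ml LPS. Final DMSO 0.25%. Secreted TNFα measured by MSD; IC50 reported.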
# [4] = Clearance in iv and po dosed Sprague-Dawley rat; format: ADME, organism-based; details: in vivo
# [5] = molecular target: Mitogen-activated protein kinase 14 (Homo sapiens, UniProt Q16539); assay: Inhibition of p38alpha assessed as phosphorylation of […] after 60 mins by fluorescence assay
# Method in brief: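 Cascade assay in which activated p38α (6 pM final) activates unactivated MK2 (1 nM), which phosphorylates FITC-labelled Hsp27 peptide (1 nM) with […]. Inhibitor 0.2–10,000 nM. Room temperature, 60 min, EDTA quench. Phospho-peptide quantified by Caliper LabChip; IC50.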
# [6] = test system: Rattus norvegicus; assay: Antiinflammatory activity in Lewis rat assessed as inhibition of LPS-induced TNFalpha production at 5 mg/kg, po administered 6 hrs before LPS challenge by ELISA; format: functional
# Method in brief: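 Adult male Lewis rats (225–250 g), fasted 18 h with free access to water. Compound or vehicle given by oral gavage (1 mL). LPS (E. coli 0111:B4) given 1 mg/kg i.v. in saline 2, 4 or 6 h later. Serum taken by cardiac puncture 90 min after LPS. TNFα quantified against a recombinant rat TNF standard curve with a four-parameter fit. Two vehicle groups per experiment, three experiments.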
# [7] = Metabolic stability in rat liver microsomes assessed as compound remaining at 2 uM after 45 mins by LC/MS analysis; format: ADME, Microsome; details: read-out: Stability
# [8] = Half life in iv and po dosed Sprague-Dawley rat; format: ADME, organism-based; details: in vivo
# [9] = Bioavailability in iv and po dosed Sprague-Dawley rat; format: ADME, organism-based; details: in vivo
# [10] = test system: Rattus norvegicus; assay: Antiinflammatory activity in Lewis rat assessed as inhibition of LPS-induced TNFalpha production at 15 mg/kg, po administered 4 hrs before LPS challenge by ELISA
# Chain of Mitogen-activated protein kinase 14 (Q16539 whole entry): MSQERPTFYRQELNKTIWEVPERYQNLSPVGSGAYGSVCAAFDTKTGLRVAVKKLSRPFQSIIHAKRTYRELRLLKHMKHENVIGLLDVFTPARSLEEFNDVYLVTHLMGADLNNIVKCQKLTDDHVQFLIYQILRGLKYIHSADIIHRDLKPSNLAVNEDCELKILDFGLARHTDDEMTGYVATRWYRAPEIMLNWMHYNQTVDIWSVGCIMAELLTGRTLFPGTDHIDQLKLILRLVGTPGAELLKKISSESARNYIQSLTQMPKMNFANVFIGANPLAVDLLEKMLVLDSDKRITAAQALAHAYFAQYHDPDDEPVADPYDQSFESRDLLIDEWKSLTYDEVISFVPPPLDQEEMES
SMILES,solubility [1] [µg/mL],"remaining at 0.75 h, 2 µM [2] [%]",IC50 [3] [nM],clearance [4] [mL/min/kg],IC50 [5] [nM],inhibition in vivo at 5 mg/kg [6] [%],"remaining at 0.75 h, 2 µM [7] [%]",half-life [8] [min],bioavailability [9] [%],inhibition in vivo at 15 mg/kg [10] [%]
Cc1cc(OCc2ccc(F)cc2F)c(Cl)c(=O)n1-c1c(F)cccc1F,< 10,74,17,12.8,4,83,87,108,21,
CN(C)Cc1cc(OCc2ccc(F)cc2F)c(Br)c(=O)n1-c1c(F)cccc1F,,0,50,,6,,0,,,69
